# From the M2OR odorant receptor database
# Key:
# Conditions in all cases: stereoisomer not certain
# UniProt Q7TR79 = biological target: T1, UniProt Q7TR79
# T1 sequence (whole entry): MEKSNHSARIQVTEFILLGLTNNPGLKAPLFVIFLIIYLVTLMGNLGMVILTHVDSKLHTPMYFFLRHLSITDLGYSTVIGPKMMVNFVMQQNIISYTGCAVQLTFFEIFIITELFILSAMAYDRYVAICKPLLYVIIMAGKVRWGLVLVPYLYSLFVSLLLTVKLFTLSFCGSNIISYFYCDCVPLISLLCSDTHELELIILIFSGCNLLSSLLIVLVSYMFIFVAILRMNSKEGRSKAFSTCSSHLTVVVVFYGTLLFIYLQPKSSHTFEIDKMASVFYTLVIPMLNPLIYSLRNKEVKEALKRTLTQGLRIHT
# Procedure, shortened: (§1)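 Each receptor–molecule pair is labelled responsive or non-responsive (inactive) according to whether the original authors judged the measured signal statistically different from baseline. The data were taken from the main text and supplementary material of published papers and checked for typos and inconsistencies. Assay methods differed by source, with transient luciferase assays in mammalian cell lines being common.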
# UniProt Q7TRX0 = biological target: T2, UniProt Q7TRX0
# T2 sequence (whole entry): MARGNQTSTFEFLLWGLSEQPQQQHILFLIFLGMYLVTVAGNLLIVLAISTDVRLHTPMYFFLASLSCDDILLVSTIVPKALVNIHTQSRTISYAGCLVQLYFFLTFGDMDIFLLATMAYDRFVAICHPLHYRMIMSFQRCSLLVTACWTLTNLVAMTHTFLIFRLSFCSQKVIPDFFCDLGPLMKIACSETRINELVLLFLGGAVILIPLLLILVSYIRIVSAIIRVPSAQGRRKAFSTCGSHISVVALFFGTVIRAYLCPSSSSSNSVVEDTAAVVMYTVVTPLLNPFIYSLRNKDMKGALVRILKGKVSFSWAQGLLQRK
# Procedure, shortened: as §1
# UniProt Q7TRM0 = biological target: T3, UniProt Q7TRM0
# T3 sequence (whole entry): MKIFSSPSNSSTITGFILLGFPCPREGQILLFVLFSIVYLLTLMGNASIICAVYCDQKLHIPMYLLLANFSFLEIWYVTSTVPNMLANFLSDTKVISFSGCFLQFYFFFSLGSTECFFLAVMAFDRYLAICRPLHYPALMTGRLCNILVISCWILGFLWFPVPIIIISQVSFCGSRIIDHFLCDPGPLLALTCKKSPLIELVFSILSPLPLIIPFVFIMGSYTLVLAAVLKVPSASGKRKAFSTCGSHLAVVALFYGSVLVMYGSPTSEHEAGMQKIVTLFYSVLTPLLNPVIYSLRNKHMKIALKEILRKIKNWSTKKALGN
# Procedure, shortened: as §1
# UniProt Q7TRN9 = biological target: T4, UniProt Q7TRN9
# T4 sequence (whole entry): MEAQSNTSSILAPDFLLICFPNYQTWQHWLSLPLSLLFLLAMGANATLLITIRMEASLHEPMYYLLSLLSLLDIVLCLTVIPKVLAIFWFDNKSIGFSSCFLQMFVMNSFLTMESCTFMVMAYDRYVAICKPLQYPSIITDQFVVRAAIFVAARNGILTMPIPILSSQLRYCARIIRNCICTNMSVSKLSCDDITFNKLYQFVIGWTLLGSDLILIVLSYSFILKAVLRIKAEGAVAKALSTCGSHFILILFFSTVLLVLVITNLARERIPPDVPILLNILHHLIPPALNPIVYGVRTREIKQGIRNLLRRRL
# Procedure, shortened: as §1
# UniProt Q7TRR8 = biological target: T5, UniProt Q7TRR8
# T5 sequence (whole entry): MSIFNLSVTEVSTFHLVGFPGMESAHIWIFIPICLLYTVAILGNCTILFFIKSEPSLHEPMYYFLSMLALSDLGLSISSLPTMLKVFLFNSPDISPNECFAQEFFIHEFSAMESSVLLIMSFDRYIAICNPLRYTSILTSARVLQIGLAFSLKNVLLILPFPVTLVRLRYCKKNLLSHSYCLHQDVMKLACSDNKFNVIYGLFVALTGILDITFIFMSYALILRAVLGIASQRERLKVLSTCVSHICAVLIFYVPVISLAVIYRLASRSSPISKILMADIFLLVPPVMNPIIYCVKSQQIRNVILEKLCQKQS
# Procedure, shortened: as §1
# 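Note: active if original authors judged signal statistically different from baseline.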
structure (smiles),measurement,setting,value
CCCCCOC(=O)CC,odorant receptor agonist call,UniProt Q7TR79,inactive
same,odorant receptor agonist call,UniProt Q7TRX0,inactive
CC1CC=CCCCCCCCCCC(=O)C1 (centres undefined),odorant receptor agonist call,UniProt Q7TR79,inactive
same,odorant receptor agonist call,UniProt Q7TRX0,inactive
CCc1ccccc1O,odorant receptor agonist call,UniProt Q7TR79,inactive
same,odorant receptor agonist call,UniProt Q7TRX0,inactive
O=C(O)CCCCBr,odorant receptor agonist call,UniProt Q7TRM0,inactive
same,odorant receptor agonist call,UniProt Q7TRN9,inactive
same,odorant receptor agonist call,UniProt Q7TRR8,inactive
Cc1ccccc1OC(=O)C(C)C,odorant receptor agonist call,UniProt Q7TR79,inactive
same,odorant receptor agonist call,UniProt Q7TRX0,inactive
CC(=O)C=CC1=C(C)CCCC1(C)C,odorant receptor agonist call,UniProt Q7TR79,inactive
same,odorant receptor agonist call,UniProt Q7TRX0,inactive
CCCCCC(=Cc1ccccc1)C(OC)OC,odorant receptor agonist call,UniProt Q7TR79,inactive
same,odorant receptor agonist call,UniProt Q7TRX0,inactive
O=C(O)CCCBr,odorant receptor agonist call,UniProt Q7TRM0,inactive
same,odorant receptor agonist call,UniProt Q7TRN9,inactive
same,odorant receptor agonist call,UniProt Q7TRR8,inactive
COc1nccnc1C(C)C,odorant receptor agonist call,UniProt Q7TR79,inactive
same,odorant receptor agonist call,UniProt Q7TRX0,inactive
OCC=Cc1ccccc1,odorant receptor agonist call,UniProt Q7TR79,inactive
same,odorant receptor agonist call,UniProt Q7TRX0,inactive
CCCO,odorant receptor agonist call,UniProt Q7TR79,inactive
same,odorant receptor agonist call,UniProt Q7TRX0,inactive
CCCCCOC(=O)CCC,odorant receptor agonist call,UniProt Q7TR79,inactive
same,odorant receptor agonist call,UniProt Q7TRX0,inactive
CCc1ncc(C)nc1CC,odorant receptor agonist call,UniProt Q7TR79,inactive
same,odorant receptor agonist call,UniProt Q7TRX0,inactive
CCCCCCCCCCCO,odorant receptor agonist call,UniProt Q7TR79,inactive
same,odorant receptor agonist call,UniProt Q7TRX0,inactive
OCCCCCCCCCO,odorant receptor agonist call,UniProt Q7TR79,inactive
same,odorant receptor agonist call,UniProt Q7TRX0,inactive
CCCCCC(C)O (centres undefined),odorant receptor agonist call,UniProt Q7TR79,inactive
same,odorant receptor agonist call,UniProt Q7TRX0,inactive
Cc1c(C)c(C)c(C=O)c(C)c1C,odorant receptor agonist call,UniProt Q7TR79,inactive
same,odorant receptor agonist call,UniProt Q7TRX0,inactive
CC(C)=CCCC(C)=CCOC(=O)C(C)C,odorant receptor agonist call,UniProt Q7TR79,inactive
same,odorant receptor agonist call,UniProt Q7TRX0,inactive
CCC(C)O (centres undefined),odorant receptor agonist call,UniProt Q7TR79,inactive
same,odorant receptor agonist call,UniProt Q7TRX0,inactive
CC=CC(=O)C1=C(C)CCCC1(C)C,odorant receptor agonist call,UniProt Q7TR79,inactive
same,odorant receptor agonist call,UniProt Q7TRX0,inactive
C=CC(=O)CCCCC,odorant receptor agonist call,UniProt Q7TR79,inactive
same,odorant receptor agonist call,UniProt Q7TRX0,inactive
